Drawing on ChEMBL document CHEMBL1146345, “Synthesis and evaluation of novel 1-(1H-1,2,4-triazol-1-yl)-2-(2,4-difluorophenyl)-3-[(4-substitutedphenyl)-piperazin-1-yl]-propan-2-ols as antifungal agents” (2007), this text covers MIC80 for 18 compounds.

Molecules are shown by their SMILES. Converted amounts (≈) assume the structure as drawn.

What all share (assay type): functional
The test system of assay [1] is Nakaseomyces glabratus. Briefly: Antifungal activity against Torulopsis glabrata by micro-broth dilution method. The gist of the method: (§1)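 NCCLS microbroth dilution: drugs diluted in growth medium, inoculated, then incubated at 35 C. The endpoint was MIC80, the first well with approximately 80% less growth than the drug-free well. Fluconazole and itraconazole were run as positive controls.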
In general terms: In broth dilution the organism is exposed to a series of concentrations in liquid medium.

Assay [2] has as its system Candida parapsilosis. Briefly: Antifungal activity against Candida parapsilosis ATCC 22019 by micro-broth dilution method. Particulars: Lodderomyces parapsilosis. The essentials: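 Candida parapsilosis ATCC22019 was the quality-control strain tested in every assay. Microbroth dilution followed NCCLS methods, with incubation at 35 C in growth medium. MIC80 is the first well with about 80% growth reduction relative to the drug-free control. Fluconazole and itraconazole were the positive controls.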

The subject of assay [3] is Cryptococcus neoformans. Briefly: Antifungal activity against Cryptococcus neoformans after 72 hrs by micro-broth dilution method. The essentials: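 Cryptococcus neoformans was tested by NCCLS broth microdilution, with drug diluted in growth medium and incubation at 35 C. MIC was read at 72 h as MIC80, the first well with about 80% growth reduction compared with the drug-free well. Fluconazole and itraconazole were the positive controls.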

Assay [4] concerns Pichia kudriavzevii. Briefly: Antifungal activity against Candida krusei ATCC 6258 by micro-broth dilution method. The essentials:
as §1

For assay [5], the system named is Candida tropicalis. In words: Antifungal activity against Candida tropicalis by micro-broth dilution method. The gist of the method: as §1
In assay [6] the test system is Candida albicans. In words: Antifungal activity against Candida albicans after 24 hrs by microbroth dilution method. The essentials: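 Broth microdilution following NCCLS methods, with drug dilutions in growth medium. Inoculated plates were incubated at 35 C and read at 24 h. MIC80 is the first well showing roughly 80% less growth than the drug-free well. Fluconazole and itraconazole served as positive controls.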

As usually defined, the MIC80 is an inhibitory concentration at the 80% level, which refers to growth in some studies and to a panel of isolates in others. Lower therefore signals higher susceptibility. As to `O=[N+]([O-])c1ccc(/C=N/c2ccc(N3CCN(CC(O)(Cn4cncn4)c4ccc(F)cc4F)CC3)cc2)cc1` (stereo not drawn), the MIC80 is 8 µg/mL (≈ 14.6 µM) in assay [1]; 4 µg/mL (≈ 7.31 µM) in assay [2]; over 64 µg/mL in assay [3]; 4 µg/mL (≈ 7.31 µM) in assay [4]; over 64 µg/mL in assay [5]; over 64 µg/mL in assay [6].
`Oc1ccc(/C=N/c2ccc(N3CCN(CC(O)(Cn4cncn4)c4ccc(F)cc4F)CC3)cc2)cc1` (stereo not drawn): the MIC80 in assay [1] is 8 µg/mL (≈ 15.4 µM); in assay [2], 1 µg/mL (≈ 1.93 µM); in assay [3], 4 µg/mL (≈ 7.71 µM); in assay [4], 4 µg/mL (≈ 7.71 µM); in assay [5], over 64 µg/mL; in assay [6] it was 32 µg/mL (≈ 61.7 µM).
Take `OC(CN1CCN(c2ccc(/N=C/c3ccc(Cl)cc3)cc2)CC1)(Cn1cncn1)c1ccc(F)cc1F` (stereo not drawn): the MIC80 in assay [1] is over 64 µg/mL; in assay [2], 1 µg/mL (≈ 1.86 µM); in assay [3], 32 µg/mL (≈ 59.6 µM); in assay [4], 4 µg/mL (≈ 7.45 µM); in assay [5], over 64 µg/mL; in assay [6], 0.5 µg/mL (≈ 0.931 µM).
Turning to `COc1cccc(/C=N/c2ccc(N3CCN(CC(O)(Cn4cncn4)c4ccc(F)cc4F)CC3)cc2)c1O` (stereo not drawn), the MIC80 in assay [1] was 16 µg/mL (≈ 29.2 µM); in assay [2], 4 µg/mL (≈ 7.29 µM); in assay [3], 64 µg/mL (≈ 117 µM); in assay [4] it was 16 µg/mL (≈ 29.2 µM); in assay [5], over 64 µg/mL; in assay [6], over 64 µg/mL.
Take `OC(CN1CCN(c2ccc(/N=C/c3ccc(F)cc3)cc2)CC1)(Cn1cncn1)c1ccc(F)cc1F` (stereo not drawn): the MIC80 is over 64 µg/mL in assay [1]; 2 µg/mL (≈ 3.84 µM) in assay [2]; 4 µg/mL (≈ 7.68 µM) in assay [3]; 16 µg/mL (≈ 30.7 µM) in assay [4]; over 64 µg/mL in assay [5]; 64 µg/mL (≈ 123 µM) in assay [6].
For the compound `OC(CN1CCN(c2ccc(/N=C/c3ccc(Cl)c(Cl)c3)cc2)CC1)(Cn1cncn1)c1ccc(F)cc1F` (stereo not drawn), the MIC80 in assay [1] is over 64 µg/mL; in assay [2], 8 µg/mL (≈ 14 µM); in assay [3], over 64 µg/mL; in assay [4] it was 16 µg/mL (≈ 28 µM); in assay [5], over 64 µg/mL; in assay [6], 1 µg/mL (≈ 1.75 µM).
For `OC(CN1CCN(c2ccc(/N=C/c3ccc(Br)cc3)cc2F)CC1)(Cn1cncn1)c1ccc(F)cc1F` (stereo not drawn), the MIC80 in assay [1] was 16 µg/mL (≈ 26.7 µM); in assay [2] it was 8 µg/mL (≈ 13.3 µM); in assay [3] it was 32 µg/mL (≈ 53.4 µM); in assay [4], 8 µg/mL (≈ 13.3 µM); in assay [5], over 64 µg/mL; in assay [6], 32 µg/mL (≈ 53.4 µM).
Turning to `OC(CN1CCN(c2ccc(/N=C/c3ccc(Br)cc3)cc2)CC1)(Cn1cncn1)c1ccc(F)cc1F` (stereo not drawn), the MIC80 is over 64 µg/mL in assay [1]; 2 µg/mL (≈ 3.44 µM) in assay [2]; 32 µg/mL (≈ 55 µM) in assay [3]; 8 µg/mL (≈ 13.8 µM) in assay [4]; over 64 µg/mL in assay [5]; 64 µg/mL (≈ 110 µM) in assay [6].
On to `OC(Cn1cncn1)(Cn1cncn1)c1ccc(F)cc1F` [FLUCONAZOLE], for which the MIC80 in assay [1] is 8 µg/mL (≈ 26.1 µM); in assay [2], 4 µg/mL (≈ 13.1 µM); in assay [3], 32 µg/mL (≈ 104 µM); in assay [4] it was 8 µg/mL (≈ 26.1 µM); in assay [5], 64 µg/mL (≈ 209 µM); in assay [6], 1 µg/mL (≈ 3.27 µM).
As to `OC(CN1CCN(c2ccc(/N=C/c3ccc4c(c3)OCO4)cc2)CC1)(Cn1cncn1)c1ccc(F)cc1F` (stereo not drawn), the MIC80 is 16 µg/mL (≈ 29.3 µM) in assay [1]; 2 µg/mL (≈ 3.66 µM) in assay [2]; 32 µg/mL (≈ 58.5 µM) in assay [3]; 4 µg/mL (≈ 7.32 µM) in assay [4]; over 64 µg/mL in assay [5]; 16 µg/mL (≈ 29.3 µM) in assay [6].
For `OC(CN1CCN(c2ccc(/N=C/c3ccc(OCc4cccc(Cl)c4)cc3)cc2)CC1)(Cn1cncn1)c1ccc(F)cc1F` (stereo not drawn), the MIC80 is 2 µg/mL (≈ 3.11 µM) in assay [1]; 16 µg/mL (≈ 24.9 µM) in assay [2]; 64 µg/mL (≈ 99.5 µM) in assay [3]; 32 µg/mL (≈ 49.8 µM) in assay [4]; over 64 µg/mL in assay [5]; over 64 µg/mL in assay [6].
As for `OC(CN1CCN(c2ccc(/N=C/c3ccc(F)cc3)cc2F)CC1)(Cn1cncn1)c1ccc(F)cc1F` (stereo not drawn), the MIC80 in assay [1] is 8 µg/mL (≈ 14.9 µM); in assay [2] it was 32 µg/mL (≈ 59.4 µM); in assay [3], 8 µg/mL (≈ 14.9 µM); in assay [4], 8 µg/mL (≈ 14.9 µM); in assay [5], over 64 µg/mL; in assay [6], 4 µg/mL (≈ 7.43 µM).
With `OC(CN1CCN(c2ccc(/N=C/c3ccc(Cl)cc3)cc2F)CC1)(Cn1cncn1)c1ccc(F)cc1F` (stereo not drawn), the MIC80 in assay [1] is 32 µg/mL (≈ 57.7 µM); in assay [2], 16 µg/mL (≈ 28.8 µM); in assay [3] it was 32 µg/mL (≈ 57.7 µM); in assay [4], 16 µg/mL (≈ 28.8 µM); in assay [5], over 64 µg/mL; in assay [6], 16 µg/mL (≈ 28.8 µM).
In the case of `OC(CN1CCN(c2ccc(/N=C/c3ccc(Cl)cc3Cl)cc2)CC1)(Cn1cncn1)c1ccc(F)cc1F` (stereo not drawn), the MIC80 is 8 µg/mL (≈ 14 µM) in assay [1]; 8 µg/mL (≈ 14 µM) in assay [2]; 64 µg/mL (≈ 112 µM) in assay [3]; 8 µg/mL (≈ 14 µM) in assay [4]; over 64 µg/mL in assay [5]; over 64 µg/mL in assay [6].
In the case of `OC(CN1CCN(c2ccc(/N=C/c3ccc(OCc4ccccc4)cc3)cc2)CC1)(Cn1cncn1)c1ccc(F)cc1F` (stereo not drawn), the MIC80 is 32 µg/mL (≈ 52.6 µM) in assay [1]; over 64 µg/mL in assay [2]; 16 µg/mL (≈ 26.3 µM) in assay [3]; 8 µg/mL (≈ 13.1 µM) in assay [4]; over 64 µg/mL in assay [5]; 64 µg/mL (≈ 105 µM) in assay [6].
On to `Cc1ccc(/C=N/c2ccc(N3CCN(CC(O)(Cn4cncn4)c4ccc(F)cc4F)CC3)cc2)cc1` (stereo not drawn), for which the MIC80 in assay [1] was 16 µg/mL (≈ 31 µM); in assay [2], 2 µg/mL (≈ 3.87 µM); in assay [3], over 64 µg/mL; in assay [4], 4 µg/mL (≈ 7.74 µM); in assay [5], over 64 µg/mL; in assay [6], 1 µg/mL (≈ 1.94 µM).
As to `O=[N+]([O-])c1cccc(/C=N/c2ccc(N3CCN(CC(O)(Cn4cncn4)c4ccc(F)cc4F)CC3)cc2)c1` (stereo not drawn), the MIC80 is 4 µg/mL (≈ 7.31 µM) in assay [1]; 4 µg/mL (≈ 7.31 µM) in assay [2]; 16 µg/mL (≈ 29.2 µM) in assay [3]; 8 µg/mL (≈ 14.6 µM) in assay [4]; over 64 µg/mL in assay [5]; 64 µg/mL (≈ 117 µM) in assay [6].
As to `Cc1ccc(/C=N/c2ccc(N3CCN(CC(O)(Cn4cncn4)c4ccc(F)cc4F)CC3)c(F)c2)cc1` (stereo not drawn), the MIC80 in assay [1] is 16 µg/mL (≈ 29.9 µM); in assay [2], 32 µg/mL (≈ 59.9 µM); in assay [3] it was 8 µg/mL (≈ 15 µM); in assay [4] it was 16 µg/mL (≈ 29.9 µM); in assay [5], over 64 µg/mL; in assay [6], 16 µg/mL (≈ 29.9 µM).
